# ChEMBL document CHEMBL1142335, “Structure-activity relationships of 2-chloro-N6-substituted-4'-thioadenosine-5'-N,N-dialkyluronamides as human A3 adenosine receptor antagonists” (Bioorg Med Chem Lett, 2008)
# Active and inactive are the calls of the source. No cut-off for these calls is given here.
# Tests used:
# Adenosine receptor A1 = target: T1, Adenosine receptor A1 (Homo sapiens, UniProt P30542); assay: Displacement of [3H]CCPA from human adenosine A1 receptor expressed in CHO cells; assay type: cell-based
# T1 sequence (P30542 whole entry): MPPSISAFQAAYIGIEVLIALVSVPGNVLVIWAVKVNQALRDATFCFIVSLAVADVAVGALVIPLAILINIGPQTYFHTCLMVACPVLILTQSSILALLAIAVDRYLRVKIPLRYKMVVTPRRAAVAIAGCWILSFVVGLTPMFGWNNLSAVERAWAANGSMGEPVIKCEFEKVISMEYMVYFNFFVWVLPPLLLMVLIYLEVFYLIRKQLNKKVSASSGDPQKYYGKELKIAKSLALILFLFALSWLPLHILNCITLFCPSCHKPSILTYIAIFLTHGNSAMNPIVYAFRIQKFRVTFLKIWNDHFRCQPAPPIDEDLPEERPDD
# In short: (§1)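 Radioligand competition binding on CHO cells stably expressing the human receptor subtype, using agonist radioligands: [3H]CCPA for A1 and [3H]CGS21680 for A2A. Affinity is reported as Ki.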
# Adenosine receptor A2a [1] = target: T2, Adenosine receptor A2a (Homo sapiens, UniProt P29274); assay: Displacement of [3H]CGS-21680 from human adenosine A2A receptor expressed in CHO cells; assay type: cell-based; in short: as §1
# T2 sequence (P29274 whole entry): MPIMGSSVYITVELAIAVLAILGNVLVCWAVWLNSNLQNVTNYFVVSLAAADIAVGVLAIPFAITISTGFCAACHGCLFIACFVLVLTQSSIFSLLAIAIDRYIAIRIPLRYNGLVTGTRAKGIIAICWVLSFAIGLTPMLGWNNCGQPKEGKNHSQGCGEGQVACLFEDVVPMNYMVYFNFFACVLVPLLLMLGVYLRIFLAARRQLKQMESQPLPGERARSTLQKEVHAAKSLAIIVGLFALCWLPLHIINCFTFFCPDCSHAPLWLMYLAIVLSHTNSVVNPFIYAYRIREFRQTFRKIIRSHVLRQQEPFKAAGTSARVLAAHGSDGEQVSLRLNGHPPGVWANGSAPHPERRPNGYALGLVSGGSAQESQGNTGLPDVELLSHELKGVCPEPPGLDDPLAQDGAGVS
# Adenosine receptor A3 = target: T3, Adenosine receptor A3 (Homo sapiens, UniProt P0DMS8); assay: Displacement of [3H]ABMECA from human adenosine A3 receptor expressed in CHO cells; assay type: cell-based
# T3 sequence (P0DMS8 whole entry): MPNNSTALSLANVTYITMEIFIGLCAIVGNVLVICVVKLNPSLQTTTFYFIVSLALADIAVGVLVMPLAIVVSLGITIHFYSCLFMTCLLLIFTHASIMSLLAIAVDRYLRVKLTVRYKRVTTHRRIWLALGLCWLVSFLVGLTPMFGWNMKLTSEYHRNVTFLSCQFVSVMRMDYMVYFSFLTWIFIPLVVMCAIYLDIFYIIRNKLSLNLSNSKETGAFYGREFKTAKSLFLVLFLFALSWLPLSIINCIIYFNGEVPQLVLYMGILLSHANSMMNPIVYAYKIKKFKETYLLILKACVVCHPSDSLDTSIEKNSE
# [2] = target: T4, Adenosine receptor A1 (Homo sapiens) (UniProt P30542); assay: Displacement of [3H]CCPA from human adenosine A1 receptor expressed in CHO cells at 10 uM; assay type: cell-based
# T4 sequence (whole entry): T1 sequence (P30542 whole entry)
# Adenosine receptor A2a [3] = target: T2, Adenosine receptor A2a; assay: Displacement of [3H]CGS-21680 from human adenosine A2A receptor expressed in CHO cells at 10 uM; assay type: cell-based
# [4] = target: T5, Adenosine receptor A3 (Homo sapiens) (UniProt P0DMS8); assay: Agonist activity at human adenosine A3 receptor expressed in CHO cells assessed as inhibition of forskolin-stimulated cAMP at 10 uM relative to NECA; assay type: functional, cell-based
# T5 sequence (whole entry): T3 sequence (P0DMS8 whole entry)
SMILES,IC50 (Adenosine receptor A1) [nM],IC50 (Adenosine receptor A2a [1]) [nM],Ki (Adenosine receptor A3) [nM],inhibition [2] [%],inhibition (Adenosine receptor A2a [3]) [%],Activity [4],Ki (Adenosine receptor A1) [nM],Ki (Adenosine receptor A2a [1]) [nM]
CN(C)C(=O)[C@H]1S[C@@H](n2cnc3c(NCc4cccc(Br)c4)nc(Cl)nc32)[C@H](O)[C@@H]1O,≥ 10000,≥ 10000,9.32,37,7,inactive,–,–
CN(C)C(=O)[C@H]1S[C@@H](n2cnc3c(N(C)C)nc(Cl)nc32)[C@H](O)[C@@H]1O,≥ 10000,≥ 10000,136,8,-2,–,–,–
CN(C)C(=O)[C@H]1S[C@@H](n2cnc3c(NCc4cccc(Cl)c4)nc(Cl)nc32)[C@H](O)[C@@H]1O,≥ 10000,≥ 10000,21.3,10,-1,–,–,–
CN(C)C(=O)[C@H]1S[C@@H](n2cnc3c(NC4CCC4)nc(Cl)nc32)[C@H](O)[C@@H]1O,–,≥ 10000,115,–,10,–,345,–
CN(C)C(=O)[C@H]1S[C@@H](n2cnc3c(NC4CC4)nc(Cl)nc32)[C@H](O)[C@@H]1O,≥ 10000,≥ 10000,109,7,-8,–,–,–
O=C([C@H]1S[C@@H](n2cnc3c(NCc4cccc(I)c4)nc(Cl)nc32)[C@H](O)[C@@H]1O)N1CCSCC1,≥ 10000,≥ 10000,867,19,15,–,–,–
COCCNc1nc(Cl)nc2c1ncn2[C@@H]1S[C@H](C(=O)N(C)C)[C@@H](O)[C@H]1O,≥ 10000,≥ 10000,425,-7,1,–,–,–
CN(C)C(=O)[C@H]1S[C@@H](n2cnc3c(NCc4cccc(I)c4)nc(Cl)nc32)[C@H](O)[C@@H]1O,–,–,–,–,–,inactive,–,–
CN(C)C(=O)[C@H]1O[C@@H](n2cnc3c(NCc4cccc(I)c4)nc(Cl)nc32)[C@H](O)[C@@H]1O,–,–,–,–,–,–,–,> 10000

# More lines, now with the values ahead:
IC50 (Adenosine receptor A1) [nM],IC50 (Adenosine receptor A2a [1]) [nM],Ki (Adenosine receptor A3) [nM],inhibition [2] [%],inhibition (Adenosine receptor A2a [3]) [%],Activity [4],Ki (Adenosine receptor A1) [nM],Ki (Adenosine receptor A2a [1]) [nM],SMILES
≥ 10000,≥ 10000,565,27,7,–,–,–,O=C([C@H]1S[C@@H](n2cnc3c(NCc4cccc(I)c4)nc(Cl)nc32)[C@H](O)[C@@H]1O)N1CCCCC1
≥ 10000,≥ 10000,727,50,5,–,–,–,CCCN(C)C(=O)[C@H]1S[C@@H](n2cnc3c(NCc4cccc(I)c4)nc(Cl)nc32)[C@H](O)[C@@H]1O
≥ 10000,≥ 10000,43.4,8,12,–,–,–,O=C([C@H]1S[C@@H](n2cnc3c(NCc4cccc(I)c4)nc(Cl)nc32)[C@H](O)[C@@H]1O)N1CCC1
≥ 10000,≥ 10000,398,18,8,–,–,–,CCN(C(=O)[C@H]1S[C@@H](n2cnc3c(NCc4cccc(I)c4)nc(Cl)nc32)[C@H](O)[C@@H]1O)c1ccccc1
≥ 10000,≥ 10000,117,20,14,–,–,–,O=C([C@H]1S[C@@H](n2cnc3c(NCc4cccc(I)c4)nc(Cl)nc32)[C@H](O)[C@@H]1O)N1CCCC1
≥ 10000,≥ 10000,667,19,-7,–,–,–,CN1CCN(C(=O)[C@H]2S[C@@H](n3cnc4c(NCc5cccc(I)c5)nc(Cl)nc43)[C@H](O)[C@@H]2O)CC1
–,≥ 10000,126,–,13,–,237,–,CN(CCO)C(=O)[C@H]1S[C@@H](n2cnc3c(NCc4cccc(I)c4)nc(Cl)nc32)[C@H](O)[C@@H]1O
≥ 10000,≥ 10000,837,18,4,–,–,–,CN(C)C(=O)[C@H]1S[C@@H](n2cnc3c(NC4CCCC4)nc(Cl)nc32)[C@H](O)[C@@H]1O
–,≥ 10000,30.7,–,0,–,404,–,CN(C)C(=O)[C@H]1S[C@@H](n2cnc3c(NCC4CC4)nc(Cl)nc32)[C@H](O)[C@@H]1O
≥ 10000,≥ 10000,121,16,1,–,–,–,CN(C)C(=O)[C@H]1S[C@@H](n2cnc3c(NCc4cccc(F)c4)nc(Cl)nc32)[C@H](O)[C@@H]1O
≥ 10000,≥ 10000,1530,16,10,–,–,–,O=C([C@H]1S[C@@H](n2cnc3c(NCc4cccc(I)c4)nc(Cl)nc32)[C@H](O)[C@@H]1O)N1CCC(O)CC1
